Test results from ChEMBL document CHEMBL4732211, “Multifunctional agents based on benzoxazolone as promising therapeutic drugs for diabetic nephropathy” (Eur J Med Chem, 2021).
Activity calls are given as the source filed them. No cut-off for these calls is given here.

What was measured:
HEK-293T = assay: Cytotoxicity against human HEK293T cells at 25 to 200 uM measured after 24 hrs by MTT assay; assay type: cell-based; conditions: dose 25-200 µM
Method in brief: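 293T cells seeded at 1×10^5/well and exposed to 25, 50, 100 and 200 for 24 h at 37 °C; viability by MTT kit.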

Mus musculus [1] = assay: Reno-protective activity in STZ-induced Kunming mouse model of diabetes assessed as urinary total protein excretion at 160 mg/kg, po administered daily via gavage for 8 weeks and measured at week 6 relative to control; assay type: functional; conditions: time 6 weeks
Mus musculus [2] = assay: Antidiabetic activity in STZ-induced Kunming mouse model of diabetes assessed as reduction in blood glucose level at 80 mg/kg, po administered daily via gavage for 8 weeks and measured at week 8; assay type: functional; conditions: 1344 h
[3] = Inhibition of polyol pathway in STZ-induced Kunming mouse model of diabetes assessed as decrease in sorbitol level in kidney cortex at 80 mg/kg, po administered daily via gavage for 8 weeks and measured at 6 hrs post-final drug dose by fluorospectrophotometric analysis; assay type: functional; conditions: 1344 h
[4] = target: Aldo-keto reductase family 1 member A1 (Rattus norvegicus, UniProt P51635); assay: Inhibition of Wistar rat kidney ALR1 assessed as reduction in NADPH oxidation using sodium D-glucuronate and NADPH as substrate preincubated for 10 mins followed by substrate addition and measured for 4 mins by spectrophotometric analysis; assay type: tissue-based
Aldo-keto reductase family 1 member A1, sequence (P51635 whole entry, looked up): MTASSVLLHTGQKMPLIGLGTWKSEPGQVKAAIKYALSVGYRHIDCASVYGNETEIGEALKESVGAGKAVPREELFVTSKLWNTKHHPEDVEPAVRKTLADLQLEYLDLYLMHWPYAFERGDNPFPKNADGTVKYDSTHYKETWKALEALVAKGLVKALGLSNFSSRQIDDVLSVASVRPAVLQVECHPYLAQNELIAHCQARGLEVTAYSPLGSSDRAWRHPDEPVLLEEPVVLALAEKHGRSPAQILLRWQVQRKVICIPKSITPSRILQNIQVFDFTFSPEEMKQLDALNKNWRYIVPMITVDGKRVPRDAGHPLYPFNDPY

Mus musculus [5] = assay: Reno-protective activity in STZ-induced Kunming mouse model of diabetes assessed as reduction in urinary total protein excretion at 80 mg/kg, po administered QD via gavage for 4 weeks and measured at week 2 to 4; assay type: functional, organism-based; conditions: time 2-4 weeks
Mus musculus [6] = assay: Antidiabetic activity in STZ-induced Kunming mouse model of diabetes assessed as reduction in blood glucose level at 160 mg/kg, po administered daily via gavage for 8 weeks and measured at week 6; assay type: functional; conditions: 1008 h, time 6 weeks
Mus musculus [7] = assay: Reno-protective activity in STZ-induced Kunming mouse model of diabetes assessed as reduction in albumin to creatinine ratio at 80 mg/kg, po administered QD via gavage for 4 weeks; assay type: functional; conditions: 672 h
Mus musculus [8] = assay: Reno-protective activity in STZ-induced Kunming mouse model of diabetes assessed as reduction in albumin to creatinine ratio at 80 mg/kg, po administered daily via gavage for 8 weeks; assay type: functional; conditions: 1344 h
Mus musculus [9] = assay: Reno-protective activity in STZ-induced Kunming mouse model of diabetes assessed as urinary total protein excretion at 160 mg/kg, po administered daily via gavage for 8 weeks and measured at week 8 relative to control; assay type: functional
[10] = target: Aldo-keto reductase family 1 member B1 (Rattus norvegicus) (UniProt P07943); assay: Uncompetitive inhibition of Wistar rat lens ALR2 at 2.5 mM using D,L-glyeraldehyde as substrate in presence of varying levels of NADPH by double reciprocal plot analysis; assay type: tissue-based
Method in brief: (§1)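 Rat ALR2 kinetics run under the assay conditions with inhibitor at 10 and 5 nM. Either D,L-glyceraldehyde varied (7.5-0.94 mM) with cofactor 0.025 mM, or NADPH varied (25-3.125) with glyceraldehyde 2.5 mM. Mode assigned from double-reciprocal plots.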

Mus musculus [11] = assay: Antidiabetic activity in STZ-induced Kunming mouse model of diabetes assessed as reduction in blood glucose level at 80 mg/kg, po administered daily via gavage for 8 weeks and measured at week 6; assay type: functional; conditions: 1008 h, time 6 weeks
[12] = target: Aldo-keto reductase family 1 member B1 (Rattus norvegicus) (UniProt P07943); assay: Noncompetitive inhibition of Wistar rat lens ALR2 at 0.025 mM using varying level of D,L-glyeraldehyde as substrate in presence of NADPH by double reciprocal plot analysis; assay type: tissue-based; method in brief: as §1
Mus musculus [13] = assay: Reno-protective activity in STZ-induced Kunming mouse model of diabetes assessed as urinary total protein excretion at 160 mg/kg, po administered daily via gavage for 8 weeks and measured at week 4 relative to control; assay type: functional; conditions: time 4 weeks
Mus musculus [14] = assay: Antioxidant activity in STZ-induced diabetic Kunming mouse assessed as increase in SOD level in kidney at 80 mg/kg, po administered daily via gavage for 8 weeks and measured at 6 hrs post-final drug dose; assay type: functional
Mus musculus [15] = assay: Antidiabetic activity in STZ-induced Kunming mouse model of diabetes assessed as reduction in blood glucose level at 80 mg/kg, po administered daily via gavage for 8 weeks and measured at week 4; assay type: functional; conditions: 672 h, time 4 weeks
Mus musculus [16] = assay: Reno-protective activity in STZ-induced Kunming mouse model of diabetes assessed as urinary total protein excretion at 80 mg/kg, po administered daily via gavage for 8 weeks and measured at week 8 relative to control; assay type: functional
Mus musculus [17] = assay: Antidiabetic activity in STZ-induced Kunming mouse model of diabetes assessed as reduction in blood glucose level at 160 mg/kg, po administered daily via gavage for 8 weeks and measured at week 8; assay type: functional; conditions: 1344 h
Mus musculus [18] = assay: Antidiabetic activity in STZ-induced Kunming mouse model of diabetes assessed as improvement in glucose tolerance at 80 mg/kg, po QD administered via gavage and measured for 120 mins by intraperitoneal GTT
Mus musculus [19] = assay: Reno-protective activity in STZ-induced Kunming mouse model of diabetes assessed as urinary total protein excretion at 80 mg/kg, po administered daily via gavage for 8 weeks and measured at week 4 relative to control; assay type: functional; conditions: time 4 weeks

In the case of `COc1cc(/C=C/c2cccc3c2oc(=O)n3CC(=O)O)ccc1O`, the Activity (HEK-293T) is reported as “Non-Toxic”, the Activity (Mus musculus [1]) is reported as 36% and the inhibition in vivo at 80 mg/kg (Mus musculus [2]) is reported as 9%. For the same compound, the inhibition in vivo at 80 mg/kg [3] was 19%, the IC50 [4] was 4.9 µM and the Activity (Mus musculus [5]) was “Active”. The inhibition in vivo at 160 mg/kg (Mus musculus [6]) was 19%, the inhibition in vivo at 80 mg/kg (Mus musculus [7]) was 57% and the inhibition in vivo at 80 mg/kg (Mus musculus [8]) was 67%. The Activity (Mus musculus [9]) was 58%, the inhibition [10] was “Active” and the inhibition in vivo at 80 mg/kg (Mus musculus [11]) was 19%. For the same compound, the inhibition [12] was “Active”, the Activity (Mus musculus [13]) was 93% and the Activity (Mus musculus [14]) was 177%. It also gave an inhibition in vivo at 80 mg/kg (Mus musculus [15]) of 24%, an Activity (Mus musculus [16]) of 53% and an inhibition in vivo at 160 mg/kg (Mus musculus [17]) of 20%. For the same compound, the Activity (Mus musculus [18]) was “Active” and the Activity (Mus musculus [19]) was 78%.
